Cardio protect: myocardial damage modulation in H9c2 cells; protection from H2O2 cell death, % at 20 µM; H9c2 cardiomyocytes, H2O2 injury protection, ATPLite, 2 h; actives 0.63% (n = 360,000);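 active = compounds giving at least 50% protection of heart cells from peroxide-induced death in the single-dose screen, raw or plate-pattern-corrected value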;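 note: 0% = DMSO wells with peroxide and 100% = DMSO wells without peroxide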
PKA-R1A act: activates the PKA-R1A holoenzyme complex; actives 0.083% (n = 340,000); activation, % at 11.4 µM; AID 504707; PKA-R1A dissociation, Cy5-IP20 fluorescence polarization; scaled: DMSO 0%, 113 µM cGMP 100%; P00514+P68181;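 active = percent activation above the mean of all tested compounds plus 3 SD, cut at about 19% in these data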;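 note: higher means more PKAc released from R1A so a rise in polarization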
Tb MetRS inh: Trypanosoma brucei MetRS inhibition. AID 624268. purified T. brucei MetRS, ATP depletion, Kinase-Glo luminescence. actives 0.4% (n = 360,000). inhibition, % at 11.9 µM;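 active = inhibition above a per-plate cutoff of the control wells' mean inhibition plus 3 SD, cut at about 5.5% in these data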;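 note: 0% = DMSO wells median and 100% = median of wells with control inhibitor compound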
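Test system: purified T. brucei MetRS enzyme. Also added: ATP, methionine and E. coli bulk tRNA substrates. Compound: 11.9 µM single point. Schedule: 15 min enzyme-compound preincubation, 2 h reaction, 10 min detection, 25 °C. Signal: luciferase luminescence of residual ATP, Kinase-Glo. Evaluation: percent inhibition versus plate control medians. Controls: DMSO wells, low control.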
Rin1 Abl inh: inhibitors of human Rin1-Abl protein interaction; P00519+Q13671; TR-FRET Rin1/Abl binding, biochemical; inhibition, % at 7.35 µM; actives 0.4% (n = 360,000); AID 588664; in the data active = inhibition above about 5%, passing the limit was not always enough
PKA-R2B activ: PKA-R2B complex activation; P22694+P31323; PKA-R2B holoenzyme dissociation, Cy5-IP20 fluorescence polarization; R2B truncated from residue 108, S112A mutant; 0% DMSO only, 100% 113 µM cGMP; activation, % at 11.4 µM; actives 0.079% (n = 340,000); AID 504700;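 active = activation above a cutoff set at the mean over all compounds plus 3 SD, cut at about 18% in these data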;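 note: higher means more holoenzyme dissociation and a rise in polarization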
Target sequence (P31323 whole entry, looked up, other chains not shown, the tested form may be a part): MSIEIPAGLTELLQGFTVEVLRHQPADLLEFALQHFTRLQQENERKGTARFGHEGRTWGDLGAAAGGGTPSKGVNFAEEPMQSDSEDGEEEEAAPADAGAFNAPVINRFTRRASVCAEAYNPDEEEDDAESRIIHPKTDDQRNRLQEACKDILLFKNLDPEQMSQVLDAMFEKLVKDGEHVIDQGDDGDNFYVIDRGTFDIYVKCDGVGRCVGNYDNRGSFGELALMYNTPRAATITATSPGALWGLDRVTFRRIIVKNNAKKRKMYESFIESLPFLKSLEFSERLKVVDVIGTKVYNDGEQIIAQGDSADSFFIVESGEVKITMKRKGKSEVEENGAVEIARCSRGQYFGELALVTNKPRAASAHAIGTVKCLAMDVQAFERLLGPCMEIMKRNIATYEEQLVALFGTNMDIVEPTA
Rin1-Abl confirm: confirmation of inhibitors of human Rin1-Abl interaction | shares compounds with Rin1 Abl inh | TR-FRET Rin1-Abl binding, purified proteins | inhibition, % at 7.35 µM | actives 49% (n = 1,300) | AID 602124
GFP quench: counter-screen for Rin1-Abl inhibitors: GFP fluorescence quenchers; inhibitors/quenchers counterscreen; inhibition, % at 6.75 µM; actives 8.5% (n = 1,300); shares compounds with Rin1 Abl inh;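 note: ABL1-eGFP fusion protein alone without its partner RIN1-SBP; 0% = protein with vehicle and 100% = wells lacking protein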
GFP quench DR: GFP fluorescence interference dose response | 230 tested, under 10 active | GFP fluorescence interference/quenching counterscreen | shares compounds with Rin1 Abl inh | IC50, µM; call rule not given here;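 note: ABL1-eGFP fusion protein alone without its RIN1 binding partner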
* hit, by the source's call; / = no result given. The list is not random: actives were taken first. Their share in the collection is about 1.5%. Cut-off read from the data, not from the text of the source, unless noted: active = inhibition above about 6.5%; inactive = the rest.

SMILES	Cardio protect	PKA-R1A act	Tb MetRS inh	Rin1 Abl inh	PKA-R2B activ	Rin1-Abl confirm	GFP quench	others
Cc1ccc(C)c(-n2ccnc2SCC(=O)Nc2cccc(S(=O)(=O)NC3=NCCC3)c2)c1	-5	-9	0	1	7	/	/
C[C@H](CO)N1C[C@H](C)[C@@H](CN(C)C(=O)NC2CCCCC2)Oc2ccc(NC(=O)C3CC3)cc2C1=O	15	-4	0	1	-11	/	/
Cn1ncc([N+](=O)[O-])c1C(=O)N/N=C/c1cccc([N+](=O)[O-])c1	3	7	-1	0	1	/	/
CN(CC(=O)Nc1ccccn1)S(=O)(=O)c1ccc(Cl)cc1	6	-3	0	36*	-9	-3	-2
CCN(CC(=O)Nc1c(F)cccc1F)C(=O)c1ccc(N2C(=O)c3ccccc3C2=O)cc1	4	4	0	-2	-3	/	/
O=C(Cc1ncc(C(F)(F)F)cc1Cl)NCc1ccco1	-5	-3	-1	4	6	/	/
CCOc1ccc(C(=O)OCC(=O)Nc2ccc(SC(F)F)cc2)cc1OCC	-1	-11	-1	8.1*	1	-1	0
CC(=O)Nc1cccc(C(=O)NNC(=O)c2ccc(NS(=O)(=O)c3cccs3)cc2)c1	-2	5	0	0	4	/	/
CC1=NN(c2ccc(C(=O)O)cc2)C(=O)/C1=C\c1ccc(OC(=O)c2cccs2)cc1	-5	-2	0	11*	-5	-1	-1
Cc1ccc(NC(=S)N2CC(C)OC(C)C2)cc1C (stereo unspecified)	-1	8	0	-1	-12	/	/
CC(=O)Nc1cccc(-c2ccnc3c2CC(C(=O)NCc2ccncc2)O3)c1 (stereo unspecified)	-7	/	0	-3	/	/	/
CSCCC(NS(=O)(=O)c1ccccc1F)C(=O)Nc1ccncc1 (stereo unspecified)	3	-14	0	4	2	/	/
CN(CC(=O)Nc1cccc(C(F)(F)F)c1)C1=NS(=O)(=O)c2ccccc21	0	-3	1	9.9*	10	4	-2
COc1ccc(/C=C(\C#N)C(=O)Nc2cccc3ncccc23)cc1OC	1	5	0	-4	-3	/	/
Cc1cccc(NC(=O)CSCC(=O)Nc2ccccc2C(=O)NC2CC2)c1	7	-10	0	1	-9	/	/
CC(=O)Nc1ccc(NC(=O)CCOc2ccccc2C)cc1	-4	-3	0	2	-10	/	/
Cc1[nH]n(C(N)=S)c(=O)c1N=Nc1cccc(C(F)(F)F)c1	-7	-10	-1	3	7	/	/
Cc1ccc(C)c(NC(=O)CCc2c(C)nn(-c3ccc(N4CCCCC4)nn3)c2C)c1	-3	0	0	12*	1	0	0
Cn1cc(S(=O)(=O)NCc2ccc3c(c2)OCO3)c(C(F)(F)F)n1	0	2	0	0	-1	/	/
CCOC(=O)CSc1ccc2nnc(-c3cccnc3)n2n1	8	0	1	7.5*	-4	-3	-1
CC1CCCCN1S(=O)(=O)c1ccc(C(=O)Nc2nnc(C3=COCCO3)o2)cc1 (stereo unspecified)	30	-6	0	7.8*	-5	1	-1
O=C(N/N=C/c1ccc(-c2cccc([N+](=O)[O-])c2)o1)c1ccccc1O	35	-16	0	1	-8	/	/
O=C(NCCc1ccc(Cl)cc1)c1cccc(NC2=NC3CS(=O)(=O)CC3S2)c1 (stereo unspecified)	5	-6	0	8.4*	16	8.0*	0
COc1ccc2nc(Nc3nc(C)c(CCC(C)C)c(=O)[nH]3)nc(C)c2c1	31	-1	-1	8.2*	5	-4	-2
O=C(O)CC1S/C(=N/N=C/c2ccc(-c3ccc(Cl)c([N+](=O)[O-])c3)o2)NC1=O (stereo unspecified)	-8	-12	1	1	5	/	/
SMILES	Cardio protect	PKA-R1A act	Tb MetRS inh	Rin1 Abl inh	PKA-R2B activ	Rin1-Abl confirm	GFP quench	others
COc1ccc(OC)c(C(=O)COC(=O)c2cc(C)oc2C)c1	-10	-14	0	-2	-9	/	/
COc1ccccc1N1CCN(Cc2cc(Br)c(O)c3ncccc23)CC1	38	-8	-1	9.7*	-3	0	2
O=C(CCc1nc2ccccc2[nH]1)Nc1ccc2c(c1)OCO2	-10	-3	1	3	7	/	/
COc1ccc(C2c3[nH]c4ccccc4c3C[C@H]3C(=O)N(C4CCN(Cc5ccccc5)CC4)CC(=O)N23)cc1OC (stereo partly specified)	-1	6	0	10*	6	8.2*	0
O=C(O)c1cccc(N/N=C/C2=C(Cl)c3cc(Cl)ccc3SC2)c1	-19	6	0	1	-6	/	/
Cc1ccccc1N1CC(C(=O)Nc2ccc(S(=O)(=O)N3CCCCC3)cc2)CC1=O (stereo unspecified)	-11	-8	0	7.7*	3	7.5*	-2
COc1ccc2[nH]c(=O)c(-c3nnn(-c4ccccc4)n3)cc2c1	13	2	0	1	5	/	/
CCN(CC)C(=O)CSc1nc(Cc2ccccc2)nc2ccccc12	9	4	1	24*	-1	21*	-1	GFP quench DR=>67
O=c1cc(-c2ccc(O)c(O)c2)oc2cc(O)c(C3OC(CO)C(O)C(O)C3O)c(O)c12 (stereo unspecified)	0	14	1	27*	4	33*	8.9*
Cc1ccc(OCCN(C)C(=O)C2CCC(=O)N(CC3CCCCC3)C2)cc1 (stereo unspecified)	-9	-4	0	-2	0	/	/
Cc1c(F)cccc1NS(=O)(=O)c1ccc2c(c1)c(=O)n(C)c(=O)n2C	17	14	1	10*	-3	2	-1
CN(Cc1cn(Cc2ccc(Cl)cc2)nn1)C1CN(Cc2cn(Cc3ccc(Cl)cc3)nn2)S(=O)(=O)C1 (stereo unspecified)	/	/	0	/	/	/	/
CCOc1cc(/C=C2\C(=O)N(c3ccc(C(N)=O)cc3)N=C2C)ccc1OC(=O)c1cccs1	-19	-7	0	0	2	/	/
CCOC(=O)Nc1nnc(Cc2ccc(Cl)c(Cl)c2)s1	-3	-14	-2	9.3*	0	-2	0
Cc1cc(N2CCOCC2)nc(SCC(=O)c2ccc(Cl)cc2)n1	-1	-4	-1	15*	5	15*	-1
O=C(NCc1ccco1)/C(=C/c1cccc(C(F)(F)F)c1)c1nc2ccccc2[nH]1	5	14	1	-2	-16	/	/
COc1ccc(Cl)cc1C(=O)NNC(=O)c1cccs1	-1	-1	0	0	-8	/	/
Fc1cccc(Cl)c1CNCCCSc1ncccn1	1	-13	0	6.9*	-11	-1	0

Assay outcomes: PubChem BioAssay, several laboratories
